Data published in ChEMBL document CHEMBL1143482, “Insecticidal anthranilic diamides: a new class of potent ryanodine receptor activators” (2005).
≈ marks a conversion by molar mass, not a printed value.

Assays:
Assay type in all cases: functional
Periplaneta americana = assay: Ability to release internal calcium stores mediated by ryanodine receptor without activation of voltage-gated calcium channel of cockroach in CMT assay
In short: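 Embryonic Periplaneta americana neurons cultured 7–14 days on glass coverslips, loaded 30 min with Fura-2 AM (2 µM) plus 0.02% pluronic acid in saline (mM: NaCl 190, KCl 3.1, CaCl2 9.0, Tris 10.0, pH 7.2). Ratio imaging, 340/380 nm excitation, 510 nm emission, under perfusion. Caffeine 20 mM given first; only caffeine-responsive cells analysed. Test compounds applied 3 min at multiple rates (n ≥ 11).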

Heliothis virescens = assay: Lethal concentration required for 50% mortality in Tobacco budworm
In short: (§1)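 Larvae exposed to multiple test rates, 16 insects per rate. Mortality scored 96 h post-infestation as percent control = (dead/total) × 100. LC50 in ppm, with confidence intervals, from Probit analysis with maximum quasi-likelihood curve fitting.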

Spodoptera frugiperda = assay: Lethal concentration required for 50% mortality in Fall armyworm; in short: as §1

| Compound | CMT (Periplaneta americana) | LC50 (Heliothis virescens) | LC50 (Spodoptera frugiperda) |
| --- | --- | --- | --- |
| Cc1cccc(C(=O)NC(C)C)c1NC(=O)c1cnc(C(F)(F)F)nc1C(C)C | 26.6 µM | 42.3 µg/mL (≈ 104 µM) | 9.8 µg/mL (≈ 24 µM) |
| Cc1cc(C(F)(F)F)ccc1C(=O)Nc1ccccc1C(=O)NC(C)C | 39.3 µM | > 500 µg/mL | 27.3 µg/mL (≈ 74.9 µM) |
| Cc1cc(Cl)cc(C(=O)NC(C)C)c1NC(=O)c1cc(C(F)(F)F)nn1-c1ncccc1Cl | 0.1 µM | 0.02 µg/mL (≈ 0.04 µM) | – |
| Cc1cccc(C(=O)NC(C)C)c1NC(=O)c1ccc(C(F)(F)F)nc1C | – | 327 µg/mL (≈ 862 µM) | 20.7 µg/mL (≈ 54.6 µM) |
| CNC(=O)c1cccc(C)c1NC(=O)c1ccc(C(F)(F)F)cc1C | – | > 500 µg/mL | 60.1 µg/mL (≈ 172 µM) |
| Cc1cccc(C(=O)NC(C)C)c1NC(=O)c1ccc(C(F)(F)F)nc1C(C)C | – | 55.5 µg/mL (≈ 136 µM) | 9.6 µg/mL (≈ 23.6 µM) |
| CC(C)NC(=O)c1cccc(Cl)c1NC(=O)c1cc(C(F)(F)F)nn1-c1ccccc1Cl | 0.3 µM | 3 µg/mL (≈ 6.18 µM) | 0.1 µg/mL (≈ 0.206 µM) |
| COC(=O)N(C(=O)N1CO[C@@]2(C(=O)OC)Cc3cc(Cl)ccc3C2=N1)c1ccc(OC(F)(F)F)cc1 [INDOXACARB] | – | 1.5 µg/mL (≈ 2.84 µM) | 0.5 µg/mL (≈ 0.947 µM) |
| CCNC(=O)c1cccc(C)c1NC(=O)c1ccc(C(F)(F)F)cc1C | – | > 500 µg/mL | 32.8 µg/mL (≈ 90 µM) |
| Cc1cccc(C(=O)NC(C)C)c1NC(=O)c1cc(C(F)(F)F)nn1C(C)C | – | 36.4 µg/mL (≈ 91.8 µM) | 11.1 µg/mL (≈ 28 µM) |
| CC1(C)C(C=C(Cl)Cl)C1C(=O)OC(C#N)c1cccc(Oc2ccccc2)c1 (stereo not drawn) [ALPHA-CYPERMETHRIN] | – | 13.5 µg/mL (≈ 32.4 µM) | 2.1 µg/mL (≈ 5.04 µM) |
| CC(C)NC(=O)c1cccc(Cl)c1NC(=O)c1cc(C(F)(F)F)nn1-c1ncccc1Cl | – | 0.4 µg/mL (≈ 0.823 µM) | 0.1 µg/mL (≈ 0.206 µM) |
| Cc1cccc(C(=O)NC(C)C)c1NC(=O)c1cnc(C(F)(F)F)nc1C | – | 102 µg/mL (≈ 269 µM) | 11.6 µg/mL (≈ 30.5 µM) |
| Cc1cccc(C(=O)NC(C)C)c1NC(=O)c1cc(C(F)(F)F)nn1-c1ncccc1Cl | 0.3 µM | 0.4 µg/mL (≈ 0.859 µM) | 0.1 µg/mL (≈ 0.215 µM) |
| Cc1cccc(C(=O)NC(C)C)c1NC(=O)c1cc(C(F)(F)F)nn1C | 120 µM | 130 µg/mL (≈ 353 µM) | 29.6 µg/mL (≈ 80.4 µM) |
| Cc1cccc(C(=O)NC(C)C)c1NC(=O)c1cc(C(F)(F)F)nn1-c1ccccc1Cl | 0.2 µM | 3.4 µg/mL (≈ 7.31 µM) | 0.05 µg/mL (≈ 0.108 µM) |
| Cc1cccc(C(=O)NC(C)C)c1NC(=O)c1cc(C(F)(F)F)nn1-c1ccc(Cl)cc1 | – | > 500 µg/mL | > 500 µg/mL |
| Cc1cccc(C(=O)NC(C)C)c1NC(=O)c1cc(C(F)(F)F)nn1-c1cccc(Cl)c1 | – | > 500 µg/mL | > 500 µg/mL |
| CCc1nc(C(F)(F)F)ccc1C(=O)Nc1c(C)cccc1C(=O)NC(C)C | 20.6 µM | 77.5 µg/mL (≈ 197 µM) | 9.7 µg/mL (≈ 24.7 µM) |
| Cc1cccc(C(=O)NC(C)C)c1NC(=O)c1cc(C(F)(F)F)nn1-c1ccccc1 | – | 354 µg/mL (≈ 822 µM) | 26 µg/mL (≈ 60.4 µM) |
| CCc1nc(C(F)(F)F)ncc1C(=O)Nc1c(C)cccc1C(=O)NC(C)C | – | 41 µg/mL (≈ 104 µM) | 9 µg/mL (≈ 22.8 µM) |
| Cc1cccc(C(=O)NC(C)C)c1NC(=O)c1ccc(C(F)(F)F)cc1 | – | > 500 µg/mL | 16.9 µg/mL (≈ 46.4 µM) |
| CCn1nc(C(F)(F)F)cc1C(=O)Nc1c(C)cccc1C(=O)NC(C)C | – | 158 µg/mL (≈ 413 µM) | 34.8 µg/mL (≈ 91 µM) |
| Cc1cc(C(F)(F)F)ccc1C(=O)Nc1cccc(C)c1C(=O)NC(C)C | – | > 500 µg/mL | 77 µg/mL (≈ 203 µM) |
| Cc1cc(C(F)(F)F)ccc1C(=O)Nc1c(C)cccc1C(=O)NC(C)C | – | 256 µg/mL (≈ 675 µM) | 20.7 µg/mL (≈ 54.7 µM) |
